Test results reported in ChEMBL document CHEMBL1138573, “Synthesis and molluscicidal activity of some new thiophene, thiadiazole and pyrazole derivatives” (2009).
≈ marks a conversion by molar mass, not a printed value.

Legend:
Assay type in all cases: functional
Biomphalaria alexandrina [1] = experiment: Molluscicidal activity against Biomphalaria alexandrina assessed as number of dead snail per 10 snails at 14 ppm after 24 hrs
Method in brief: (§1)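 Field-collected B. alexandrina snails held 45 days in the lab, fed daily on lettuce, and checked free of parasitic infection. Compound mixed with a few drops of Tween 20, then suspended in untreated raw River Nile water at seven concentrations of 4–16 ppm, in aerated glass jars. Ten snails of similar size (ca. 7 mm) per jar, kept 24 h at ambient temperature. Run three times and the mean number killed taken. LC50 and LC90 were derived from this mortality. Control was water with Tween 20. Follows WHO guidelines.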

Biomphalaria alexandrina [2] = experiment: Molluscicidal activity against Biomphalaria alexandrina assessed as number of dead snail per 10 snails at 4 ppm after 24 hrs; method in brief: as §1
Biomphalaria alexandrina [3] = experiment: Molluscicidal activity against Biomphalaria alexandrina assessed as number of dead snail per 10 snails at 10 ppm after 24 hrs; method in brief: as §1
Biomphalaria alexandrina [4] = experiment: Molluscicidal activity against Biomphalaria alexandrina assessed as number of dead snail per 10 snails at 8 ppm after 24 hrs; method in brief: as §1
Biomphalaria alexandrina [5] = experiment: Molluscicidal activity against Biomphalaria alexandrina assessed as number of dead snail per 10 snails at 16 ppm after 24 hrs; method in brief: as §1
Biomphalaria alexandrina [6] = experiment: Molluscicidal activity against Biomphalaria alexandrina assessed as number of dead snail per 10 snails at 6 ppm after 24 hrs; method in brief: as §1
Biomphalaria alexandrina [7] = experiment: Molluscicidal activity against Biomphalaria alexandrina after 24 hrs; conditions: for LC50: Biomphalaria alexandrina, 24 h; method in brief: as §1
Biomphalaria alexandrina [8] = experiment: Molluscicidal activity against Biomphalaria alexandrina assessed as number of dead snail per 10 snails at 12 ppm after 24 hrs; method in brief: as §1

For `CC(=O)c1sc(Nc2ccccc2)c(C(=O)c2ccccc2)c1C`, which Activity (Biomphalaria alexandrina [1]) is on record?
The Activity was 10.

What about the Activity (Biomphalaria alexandrina [2]) of the same compound?
Its Activity is 1.

What about the Activity (Biomphalaria alexandrina [3]) of the same compound?
Its Activity is 8.

What about the Activity (Biomphalaria alexandrina [4]) of the same compound?
The Activity was 5.

And the Activity (Biomphalaria alexandrina [5])?
The Activity was 10.

What about the Activity (Biomphalaria alexandrina [6]) of the same compound?
The Activity was 3.

And the LC90 (Biomphalaria alexandrina [7])?
The LC90 was 22 ppm.

What about the LC50 (Biomphalaria alexandrina [7]) of the same compound?
Its LC50 is 16 µg/mL (≈ 47.7 µM).

And the Activity (Biomphalaria alexandrina [8])?
Its Activity is 8.

Which Activity (Biomphalaria alexandrina [1]) does the source give for `Cc1c(C(=O)c2ccccc2)sc(Nc2ccccc2)c1C(=O)c1ccccc1` here?
Its Activity is 10.

What about the Activity (Biomphalaria alexandrina [2]) of the same compound?
Its Activity is 1.

What about the Activity (Biomphalaria alexandrina [3]) of the same compound?
The Activity was 6.

And the Activity (Biomphalaria alexandrina [4])?
The Activity was 5.

And the Activity (Biomphalaria alexandrina [5])?
Its Activity is 10.

And the Activity (Biomphalaria alexandrina [6])?
The Activity was 4.

What about the LC90 (Biomphalaria alexandrina [7]) of the same compound?
Its LC90 is 20 ppm.

And the LC50 (Biomphalaria alexandrina [7])?
Its LC50 is 15.6 µg/mL (≈ 39.2 µM).

And the Activity (Biomphalaria alexandrina [8])?
Its Activity is 9.

With `COc1ccc(N2N=C(C(=O)c3ccccc3)S/C2=C(/C(C)=O)C(=O)c2ccccc2)cc1` as the compound, how does the Activity (Biomphalaria alexandrina [1]) read?
Its Activity is 10.

What about the Activity (Biomphalaria alexandrina [2]) of the same compound?
The Activity was 1.

And the Activity (Biomphalaria alexandrina [3])?
Its Activity is 7.

What about the Activity (Biomphalaria alexandrina [4]) of the same compound?
The Activity was 4.

And the Activity (Biomphalaria alexandrina [5])?
The Activity was 10.

And the Activity (Biomphalaria alexandrina [6])?
The Activity was 3.

And the LC90 (Biomphalaria alexandrina [7])?
The LC90 was 11 ppm.

What about the LC50 (Biomphalaria alexandrina [7]) of the same compound?
Its LC50 is 6 µg/mL (≈ 13.1 µM).

What about the Activity (Biomphalaria alexandrina [8]) of the same compound?
Its Activity is 10.

How did the Activity (Biomphalaria alexandrina [1]) turn out when `CC(=O)/C(C(=O)c1ccccc1)=C1/SC(C(=O)c2ccccc2)=NN1c1ccccc1` was run?
The Activity was 10.

What about the Activity (Biomphalaria alexandrina [2]) of the same compound?
The Activity was 2.

What about the Activity (Biomphalaria alexandrina [3]) of the same compound?
Its Activity is 6.

What about the Activity (Biomphalaria alexandrina [4]) of the same compound?
The Activity was 4.

And the Activity (Biomphalaria alexandrina [5])?
The Activity was 10.

What about the Activity (Biomphalaria alexandrina [6]) of the same compound?
Its Activity is 2.

And the LC90 (Biomphalaria alexandrina [7])?
Its LC90 is 10 ppm.

What about the LC50 (Biomphalaria alexandrina [7]) of the same compound?
The LC50 was 8 µg/mL (≈ 18.8 µM).

What about the Activity (Biomphalaria alexandrina [8]) of the same compound?
The Activity was 9.

What does the source list for `Cc1n[nH]c(Nc2ccccc2)c1C(=O)c1ccccc1`?
Activity (Biomphalaria alexandrina [1]): 10; Activity (Biomphalaria alexandrina [2]): 1; Activity (Biomphalaria alexandrina [3]): 8; Activity (Biomphalaria alexandrina [4]): 4; Activity (Biomphalaria alexandrina [5]): 10; Activity (Biomphalaria alexandrina [6]): 3; LC90 (Biomphalaria alexandrina [7]): 18 ppm; LC50 (Biomphalaria alexandrina [7]): 13 µg/mL (≈ 46.9 µM); Activity (Biomphalaria alexandrina [8]): 9

`Cc1c(C(=O)O)sc(Nc2ccccc2)c1C(=O)c1ccccc1` was tested. Which Activity (Biomphalaria alexandrina [1]) did it give?
The Activity was 8.

And the Activity (Biomphalaria alexandrina [2])?
Its Activity is 1.

What about the Activity (Biomphalaria alexandrina [3]) of the same compound?
The Activity was 5.

And the Activity (Biomphalaria alexandrina [4])?
Its Activity is 3.

And the Activity (Biomphalaria alexandrina [5])?
Its Activity is 10.

What about the Activity (Biomphalaria alexandrina [6]) of the same compound?
The Activity was 2.

And the LC90 (Biomphalaria alexandrina [7])?
The LC90 was 23 ppm.

What about the LC50 (Biomphalaria alexandrina [7]) of the same compound?
Its LC50 is 19 µg/mL (≈ 56.3 µM).

And the Activity (Biomphalaria alexandrina [8])?
Its Activity is 6.

`O=C(Nc1cc(Cl)c([N+](=O)[O-])cc1Cl)c1ccccc1O` was tested. Which LC100 (Biomphalaria alexandrina [7]) did it give?
The LC100 was 1 ppm.

Which results are given for `CCOC(=O)c1sc(Nc2ccccc2)c(C(=O)c2ccccc2)c1C`?
Activity (Biomphalaria alexandrina [1]): 4; Activity (Biomphalaria alexandrina [2]): 0; Activity (Biomphalaria alexandrina [3]): 2; Activity (Biomphalaria alexandrina [4]): 1; Activity (Biomphalaria alexandrina [5]): 10; Activity (Biomphalaria alexandrina [6]): 1; LC90 (Biomphalaria alexandrina [7]): 20 ppm; LC50 (Biomphalaria alexandrina [7]): 18 µg/mL (≈ 49.3 µM); Activity (Biomphalaria alexandrina [8]): 2

Which results are given for `CC(=O)/C(C(=O)c1ccccc1)=C1/SC(C(=O)c2ccccc2)=NN1c1ccc(C)cc1`?
Activity (Biomphalaria alexandrina [1]): 10; Activity (Biomphalaria alexandrina [2]): 2; Activity (Biomphalaria alexandrina [3]): 8; Activity (Biomphalaria alexandrina [4]): 5; Activity (Biomphalaria alexandrina [5]): 10; Activity (Biomphalaria alexandrina [6]): 3; LC90 (Biomphalaria alexandrina [7]): 9 ppm; LC50 (Biomphalaria alexandrina [7]): 5.5 µg/mL (≈ 12.5 µM); Activity (Biomphalaria alexandrina [8]): 10
